Data from ChEMBL document CHEMBL4033777, “Next-Generation Hypoxic Cell Radiosensitizers: Nitroimidazole Alkylsulfonamides” (J Med Chem, 2018).
Converted amounts (≈) assume the structure as drawn.

Experiments:
[1] = Solubility of the compound in alphaMEM containing 5% FCS and 1% DMSO by HPLC analysis; assay type: physicochemical
Method in brief: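 Saturated drug solutions were incubated at 37 °C in αMEM with 5% FCS and 1% DMSO. Dissolved drug was quantified by HPLC.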

HCT-116 [2] = experiment: Cytotoxicity against human HCT116 cells incubated for 4 hrs under anaerobic condition measured after 5 days by sulforhodamine B assay; assay type: functional, cell-based
Method in brief: (§1)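 STR-authenticated, mycoplasma-free HCT116 cells in αMEM + 5% FCS were seeded at 700 cells/well and allowed 2 h to attach. Drug was added from DMSO stocks (<1% DMSO) in serial 3-fold dilutions for 4 h, oxic or anoxic (Pd-catalyst anaerobic chamber, medium pre-equilibrated ≥3 days). After washing, cells regrew for 5 days before SRB staining and IC50 determination.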

HCT-116 [3] = experiment: Hypoxic cytotoxicity ratio of IC50 for human HCT116 cells under oxic condition to IC50 for human HCT116 cells under anoxic condition
Method in brief: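 HCT116 cells, 700 per well and attached 2 h, got a 4 h exposure to 3-fold serial dilutions (<1% DMSO) under air or in a Pd-catalyst anaerobic chamber with pre-equilibrated medium. Cells were washed, regrown 5 days, and stained with sulforhodamine B to give IC50. HCR = oxic IC50 / anoxic IC50.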

HCT-116 [4] = experiment: (§2) Hypoxia radiosensitization activity in human HCT116 cells assessed as survival ratio by measuring ratio of cell survival with 15 Gy radiation in absence to presence of compound at anoxic IC50 preincubated for 1 hr followed by 15 Gy irradiation measured after 10 days by methylene blue staining-based cell counting method; assay type: functional
Method in brief: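 Anoxic HCT116 cells were seeded at 10^5/well and treated at the anoxic IC50 concentration for 1 h at room temperature. They were irradiated with 15 Gy (60Co, ~2 Gy/min) in a sealed steel box, then plated clonogenically. Colonies of >50 cells were counted […]. SR15 = survival with radiation / survival with drug + radiation.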

HCT-116 [5] = experiment: (§3) Hypoxia radiosensitization activity in human HCT116 cells assessed as sensitizer enhancement ratio by measuring ratio of radiation dose for 1% survival in absence to presence of compound at 9.8 mM preincubated for 1 hr followed by irradiation measured after 10 days by methylene blue staining-based cell counting method; assay type: functional
HCT-116 [6] = experiment: as §3, with “method relative to misonidazole” for “method”; assay type: functional
HCT-116 [7] = experiment: as §2, with “with” for “with 15 Gy”, “9.8 mM” for “anoxic IC50”, “6 to 29” for “15”; assay type: functional
HCT-116 [8] = experiment: as §2, with “with” for “with 15 Gy”, “9.8 mM” for “anoxic IC50”, “6 to 29” for “15”, “method relative to misonidazole” for “method”; assay type: functional
[9] = Toxicity in NIH-III mouse at 10 ml/kg, iv; details: in vivo
Method in brief: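 MTD was the highest dose without drug-related deaths, >15% body-weight loss or severe morbidity. MAD was the maximum dose soluble in the injection volume. Vehicle was 0.9% saline with 1% DMSO, or for phosphate prodrugs saline with 2 molar equivalents of NaHCO3.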

Plasma [10] = experiment: Cmax in plasma of NIH-III mouse xenografted with human HCT116 cells at 1.24 mmol/kg, iv administered as single dose by HPLC analysis; assay type: ADME, organism-based; design: dose 1.24 mmol/kg, route intravenous; details: in vivo
Method in brief: (§4)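 Female NIH-III mice bearing subcutaneous HCT116 xenografts (10^6 cells inoculated). At ca. 300 mm3 tumor size, a single i.v. dose was given at the MAD or 75% of the MTD. Vehicle was 0.9% saline with 1% DMSO, or saline with 2 molar equivalents NaHCO3 for phosphate prodrugs. Plasma and tumor were sampled at multiple times by cardiac puncture and excision, assayed by HPLC, and analysed noncompartmentally.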

[11] = Tmax in plasma of NIH-III mouse xenografted with human HCT116 cells at 1.24 mmol/kg, iv administered as single dose by HPLC analysis; assay type: ADME, organism-based
Method in brief: (§5)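 Female NIH-III mice bearing subcutaneous HCT116 tumors (10^6 cells; ~300 mm3) got a single i.v. dose at the MAD or 75% of the MTD. Vehicle was saline with 1% DMSO, or saline with 2 equivalents of NaHCO3 for the phosphates. Plasma and tumor were sampled at multiple times by cardiac puncture and excision, drug was measured by HPLC, and Tmax came from noncompartmental analysis.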

[12] = Cmax in tumor of NIH-III mouse xenografted with human HCT116 cells at 1.24 mmol/kg, iv administered as single dose by HPLC analysis; assay type: ADME, organism-based, Neoplasm; design: dose 1.24 mmol/kg, route intravenous; details: in vivo; method in brief: as §4
[13] = Tmax in tumor of NIH-III mouse xenografted with human HCT116 cells at 1.24 mmol/kg, iv administered as single dose by HPLC analysis; assay type: ADME, organism-based, Neoplasm; details: 0.93 mmol/kg, in the assay text read “0.93 mmol/kg” for “1.24 mmol/kg”; method in brief: as §5
HCT-116 [14] = experiment: (§6) In vivo hypoxia radiosensitization activity in human HCT116 cells xenografted in NIH-III mouse assessed as survival ratio by measuring ratio of cell survival with 12.5 Gy radiation in absence to presence of compound at 1.24 mmol/kg, iv pretreated as single dose for 10 mins followed by irradiation measured after 18 hrs by excision assay; assay type: functional
[15] = Electrophilicity of the compound in pH 7 phosphate buffer assessed as one-electron reduction potential
Method in brief: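 The one-electron reduction potential was set by pulse radiolysis equilibria at pH 7.0 (2.5 mM phosphate), established within 20 µs against benzylviologen, methylviologen or triquat. ΔE came from equilibrium constants via the Nernst equation, at three concentration ratios and 22 ± 2 °C.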

HCT-116 [16] = experiment: Cytotoxicity against human HCT116 cells at anoxic IC50 incubated for 1 hr at 21 degC by clonogenic survival assay; details: hct-116, 1 h
Mus musculus [17] = experiment: Toxicity in NIH-III mouse xenografted with human HCT116 cells assessed as change in body weight with 12.5 Gy radiation at 0.93 mmol/kg, iv administered as single dose; details: in vivo
HCT-116 [18] = experiment: as §3, with “4.39” for “9.8”; assay type: functional
HCT-116 [19] = experiment: as §3, with “4.39” for “9.8”, “method relative to misonidazole” for “method”; assay type: functional
HCT-116 [20] = experiment: as §2, with “with” for “with 15 Gy”, “4.39 mM” for “anoxic IC50”, “6 to 29” for “15”; assay type: functional
HCT-116 [21] = experiment: as §2, with “with” for “with 15 Gy”, “4.39 mM” for “anoxic IC50”, “6 to 29” for “15”, “method relative to misonidazole” for “method”; assay type: functional
HCT-116 [22] = experiment: as §2, with “with” for “with 15 Gy”, “0.11 mM” for “anoxic IC50”, “6 to 29” for “15”; assay type: functional
HCT-116 [23] = experiment: as §2, with “with” for “with 15 Gy”, “0.11 mM” for “anoxic IC50”, “6 to 29” for “15”, “method relative to misonidazole” for “method”; assay type: functional
Mus musculus [24] = experiment: Drug level in NIH-III mouse assessed as maximum achievable dose at 10 ml/kg, iv; assay type: ADME; details: in vivo
Method in brief: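 Non-tumor-bearing female NIH-III mice (~20 g) received freshly prepared solutions i.v. at 10 mL/kg in 0.9% saline with 1% DMSO, or saline with 2 molar equivalents NaHCO3 for phosphate prodrugs. MAD was the maximum dose that dissolved in the injection volume.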

Plasma [25] = experiment: Cmax in plasma of NIH-III mouse xenografted with human HCT116 cells at 0.60 mmol/kg, iv administered as single dose by HPLC analysis; assay type: ADME, organism-based; design: dose 0.6 mmol/kg, route intravenous; details: in vivo; method in brief: as §4
[26] = Tmax in plasma of NIH-III mouse xenografted with human HCT116 cells at 0.60 mmol/kg, iv administered as single dose by HPLC analysis; assay type: ADME, organism-based; details: 0.6 mmol/kg; method in brief: as §5
[27] = Cmax in tumor of NIH-III mouse xenografted with human HCT116 cells at 0.60 mmol/kg, iv administered as single dose by HPLC analysis; assay type: ADME, organism-based, Neoplasm; design: dose 0.6 mmol/kg, route intravenous; details: in vivo; method in brief: as §4
[28] = Tmax in tumor of NIH-III mouse xenografted with human HCT116 cells at 0.60 mmol/kg, iv administered as single dose by HPLC analysis; assay type: ADME, organism-based, Neoplasm; details: 0.6 mmol/kg; method in brief: as §5
HCT-116 [29] = experiment: as §6, with “0.6” for “1.24”; assay type: functional
HCT-116 [30] = experiment: Cytotoxicity against human HCT116 cells incubated for 4 hrs under aerobic condition measured after 5 days by sulforhodamine B assay; assay type: cell-based; method in brief: as §1
HCT-116 [31] = experiment: as §3, with “0.82” for “9.8”, “method relative to misonidazole” for “method”; assay type: functional
HCT-116 [32] = experiment: as §3, with “0.82” for “9.8”; assay type: functional
HCT-116 [33] = experiment: as §2, with “with” for “with 15 Gy”, “0.82 mM” for “anoxic IC50”, “6 to 29” for “15”; assay type: functional
HCT-116 [34] = experiment: as §2, with “with” for “with 15 Gy”, “0.82 mM” for “anoxic IC50”, “6 to 29” for “15”, “method relative to misonidazole” for “method”; assay type: functional
HCT-116 [35] = experiment: as §2, with “with” for “with 15 Gy”, “0.7 mM” for “anoxic IC50”, “6 to 29” for “15”; assay type: functional
HCT-116 [36] = experiment: as §2, with “with” for “with 15 Gy”, “0.7 mM” for “anoxic IC50”, “6 to 29” for “15”, “method relative to misonidazole” for “method”; assay type: functional

Which solubility [1] does the source give for `O=[N+]([O-])c1cncn1CCN1CCOCC1` [NIMORAZOLE] here?
The solubility was greater than 100 mM.

And the IC50 (HCT-116 [2])?
Its IC50 is 9.8 mM.

And the “Ratio IC50” value (HCT-116 [3])?
Its value is 0.8.

And the Ratio (HCT-116 [4])?
Its Ratio is 37.

What about the Ratio (HCT-116 [5]) of the same compound?
The Ratio was 1.8.

And the “fold change (FC)” value (HCT-116 [6])?
Its value is 1.27.

And the Ratio (HCT-116 [7])?
The Ratio was 44.9.

What about the “fold change (FC)” value (HCT-116 [8]) of the same compound?
The value was 7.28.

What about the MTD [9] of the same compound?
The MTD was 1240 µmol/kg.

And the Cmax (Plasma [10])?
The Cmax was 1210 µM.

And the Tmax [11]?
The Tmax was 5 min.

What about the Cmax [12] of the same compound?
Its Cmax is 91 µM.

And the Tmax [13]?
The Tmax was 10 min.

And the Ratio (HCT-116 [14])?
Its Ratio is 4.

And the Activity [15]?
The Activity was -457 mV.

What about the Activity (HCT-116 [16]) of the same compound?
The Activity was “Non-Toxic”.

What about the Activity (Mus musculus [17]) of the same compound?
Its Activity is “Non-Toxic”.

With `COCCNS(=O)(=O)CCn1cncc1[N+](=O)[O-]` as the compound, how does the solubility [1] read?
Its solubility is 24.4 mM (≈ 6.79 mg/mL).

What about the IC50 (HCT-116 [2]) of the same compound?
The IC50 was 4.4 mM.

What about the “Ratio IC50” value (HCT-116 [3]) of the same compound?
The value was 2.5.

What about the Ratio (HCT-116 [4]) of the same compound?
The Ratio was 122.

What about the Ratio (HCT-116 [18]) of the same compound?
Its Ratio is 1.56.

And the “fold change (FC)” value (HCT-116 [19])?
The value was 1.08.

And the Ratio (HCT-116 [20])?
Its Ratio is 26.

What about the “fold change (FC)” value (HCT-116 [21]) of the same compound?
Its value is 2.23.

And the Activity [15]?
Its Activity is -450 mV.

And the Activity (HCT-116 [16])?
The Activity was “Non-Toxic”.

Which Ratio (HCT-116 [22]) does the source give for `O=[N+]([O-])c1nccn1CS(=O)(=O)NCCO` here?
Its Ratio is 1.8.

What about the “fold change (FC)” value (HCT-116 [23]) of the same compound?
The value was 0.47.

And the Drug uptake (Mus musculus [24])?
The Drug uptake was 0.6 mmol/kg.

And the Cmax (Plasma [25])?
Its Cmax is 570 µM.

And the Tmax [26]?
The Tmax was 5 min.

What about the Cmax [27] of the same compound?
The Cmax was 94 µM.

What about the Tmax [28] of the same compound?
The Tmax was 10 min.

What about the Ratio (HCT-116 [29]) of the same compound?
The Ratio was 2.4.

And the IC50 (HCT-116 [30])?
The IC50 was 0.38 to 4.8 mM.

What about the Activity (HCT-116 [16]) of the same compound?
The Activity was “Non-Toxic”.

For `Cc1ncc([N+](=O)[O-])n1CCS(=O)(=O)NCCN(C)C`, which “fold change (FC)” value (HCT-116 [31]) is on record?
The value was 1.06.

What about the solubility [1] of the same compound?
The solubility was 46.8 mM (≈ 14.3 mg/mL).

And the IC50 (HCT-116 [2])?
The IC50 was 0.8 mM.

And the “Ratio IC50” value (HCT-116 [3])?
The value was 6.

And the Ratio (HCT-116 [4])?
The Ratio was 11.

What about the Ratio (HCT-116 [32]) of the same compound?
Its Ratio is 1.57.

And the Ratio (HCT-116 [33])?
Its Ratio is 14.9.

And the “fold change (FC)” value (HCT-116 [34])?
The value was 1.51.

What about the Activity (HCT-116 [16]) of the same compound?
The Activity was “Non-Toxic”.

Which results are given for `Cc1ncc([N+](=O)[O-])n1CCS(=O)(=O)NCCN1CCCC1`?
Ratio (HCT-116 [35]): 13.6; fold change (FC) (HCT-116 [36]): 1.51; Activity (HCT-116 [16]): Non-Toxic
